Measurements of several laboratories.
Each line is one published result; the experiments were not run side by side.
Cell line: HCT-116
Observed: cell growth or viability

SMILES	method	concentration	time	quantity	result
COc1ccc(C(=O)/C=C/c2ccc3ccccc3c2)cc1S(N)(=O)=O	SRB		48 h	GI50	1.9 µM
Cc1nc2ccc(Br)cc2c(=O)n1/N=C/c1ccc(C(=O)O)cc1	LDH	200 µg/mL	24 h	viability	53.5%
COc1ccc(NC(=O)c2c(Nc3ccccc3)sc(C#N)c2NC(=O)CNc2ccc(OC)c(OC)c2)cc1	SRB	10 µM	48 h	viability	53.6%
Cc1c(OCC(F)(F)F)ccnc1COc1ccc(NC(=O)Nc2cccc(C(F)(F)F)c2)cc1	MTT		72 h	IC50	5.43 µM
COc1cc2c(OC)nc3c4cc5c(cc4cc(OCCN4CCCC4)c3c2cc1OC)OCO5	MTT		72 h	GI50	64 µM
COc1ccccc1/C=C/C(=O)c1ccc(OC)c(S(N)(=O)=O)c1	SRB	10 µM		inhibition	95%
COc1ccc(NC(=O)c2c(Nc3ccccc3)sc(C(=O)NN=Cc3cc(OC)c(OC)c(OC)c3)c2NC(C)=O)cc1	SRB	0.1 µM	48 h	viability	86.1%
COc1ccc(C(=O)/C=C/c2cccc(Cl)c2)cc1S(N)(=O)=O	SRB		48 h	GI50	1.2 µM
COc1ccc2cc(/C=N/n3c(C)nc4ccc(Br)cc4c3=O)ccc2c1	LDH	200 µg/mL	24 h	viability	57%
COc1ccc(C=NNC(=O)c2sc(Nc3ccccc3)c(C(=O)Nc3ccc(OC)cc3)c2NC(C)=O)cc1	SRB	10 µM	48 h	viability	46.8%
COc1ccc(C(=O)/C=C/c2cccc(Br)c2)cc1S(N)(=O)=O	SRB	10 µM		inhibition	199%
COc1ccc(NCC(=O)Nc2c(C#N)sc(Nc3ccccc3)c2C(=O)Nc2ccc(OC)cc2)cc1	SRB	10 nM	48 h	viability	82.6%
COc1ccc(C(=O)/C=C/c2cccc(Cl)c2Cl)cc1S(N)(=O)=O	SRB		48 h	GI50	1.3 µM
COc1ccc(NC(=O)c2c(Nc3ccccc3)sc(C(=O)NN=Cc3ccc(Cl)cc3)c2NC(C)=O)cc1	SRB	1 µM	48 h	viability	74.2%
COc1cc2c(OC)nc3c4cc5c(cc4cc(OCCCN4CCC(N6CCCCC6)CC4)c3c2cc1OC)OCO5	MTT		72 h	GI50	5.7 µM
COc1ccc(NC(=O)c2c(Nc3ccccc3)sc(C#N)c2NC(=O)CNc2ccc(Cl)cc2)cc1	SRB	10 µM	48 h	viability	48.6%
CCc1ccc(/C=N/n2c(C)nc3ccc(C)cc3c2=O)s1	LDH	200 µg/mL	24 h	viability	86.5%
COc1cc2c(OC)nc3c4cc5c(cc4cc(OCCCN(C)C)c3c2cc1OC)OCO5	MTT		72 h	GI50	15 µM
